# Source: ChEMBL document CHEMBL1157593, “Structure-based design, synthesis, and biological studies of new anticancer norindenoisoquinoline topoisomerase I inhibitors” (2010)
# Active and inactive are the calls of the source. The calls are words filed in the database; no cut-off is given here.
# What was measured:
# [1] = tested on: UACC-62; assay: Antiproliferative activity against human UACC62 cells; type: functional
# [2] = tested on: HCT-116; assay: Antiproliferative activity against human HCT116 cells; type: functional
# [3] = tested on: HOP-62; assay: Antiproliferative activity against human HOP62 cells; type: functional
# [4] = tested on: SF-539; assay: Antiproliferative activity against human SF539 cells; type: functional
# [5] = tested on: SN12C; assay: Antiproliferative activity against human SN12C cells; type: functional
# [6] = tested on: DU-145; assay: Antiproliferative activity against human DU145 cells; type: functional
# [7] = tested on: MDA-MB-435; assay: Antiproliferative activity against human MDA-MB-435 cells; type: functional
# [8] = target: T1, DNA topoisomerase 1 (Homo sapiens) (UniProt P11387); assay: Inhibition of human recombinant topoisomerase-1-mediated 117bp DNA oligonucleotide cleavage at 10 uM by PAGE
# T1 sequence (whole entry): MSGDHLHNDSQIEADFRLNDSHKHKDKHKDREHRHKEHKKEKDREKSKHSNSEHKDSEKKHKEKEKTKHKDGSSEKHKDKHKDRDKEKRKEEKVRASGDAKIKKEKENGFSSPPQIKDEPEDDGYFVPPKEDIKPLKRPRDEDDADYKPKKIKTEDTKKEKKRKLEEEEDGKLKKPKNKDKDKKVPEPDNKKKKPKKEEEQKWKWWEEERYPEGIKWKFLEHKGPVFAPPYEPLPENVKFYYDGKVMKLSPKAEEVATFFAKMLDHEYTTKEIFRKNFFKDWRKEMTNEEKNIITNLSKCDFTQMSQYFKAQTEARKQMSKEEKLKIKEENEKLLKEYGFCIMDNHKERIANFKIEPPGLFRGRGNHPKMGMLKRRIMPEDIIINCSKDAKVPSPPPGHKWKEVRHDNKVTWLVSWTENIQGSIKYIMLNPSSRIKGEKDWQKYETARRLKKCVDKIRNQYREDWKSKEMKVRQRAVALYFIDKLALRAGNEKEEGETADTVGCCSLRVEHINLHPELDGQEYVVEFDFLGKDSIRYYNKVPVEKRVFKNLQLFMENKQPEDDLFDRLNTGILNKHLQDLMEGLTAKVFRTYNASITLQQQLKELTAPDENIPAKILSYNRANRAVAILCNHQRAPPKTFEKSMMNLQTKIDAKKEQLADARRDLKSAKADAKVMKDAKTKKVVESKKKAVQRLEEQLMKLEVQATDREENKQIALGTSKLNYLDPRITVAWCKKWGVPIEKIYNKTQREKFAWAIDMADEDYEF
# Procedure, shortened: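 About 2 nM of it is incubated with recombinant Top1 in 10 mM Tris-HCl pH 7.5, 50 mM KCl, 5 mM MgCl2, 0.1 mM EDTA and 15 μg/mL BSA, with compound, for 20 min at 25 °C. Reactions are stopped with 0.5% SDS, run on 20% denaturing PAGE, and cleavage is scored semiquantitatively (0 to ++++) against 1 μM CPT.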
# [9] = tested on: OVCAR-3; assay: Antiproliferative activity against human OVCAR-3 cells; type: functional
# [10] = tested on: SR; assay: Antiproliferative activity against human SR cells; type: functional
# [11] = tested on: NCI-H460; assay: Antiproliferative activity against human NCI-H460 cells; type: functional
# [12] = tested on: IGROV-1; assay: Antiproliferative activity against human IGROV1 cells; type: functional
# [13] = tested on: MCF7; assay: Antiproliferative activity against human MCF7 cells; type: functional
# [14] = tested on: HCC 2998; assay: Antiproliferative activity against human HCC2998 cells; type: functional
# [15] = tested on: COLO 205; assay: Antiproliferative activity against human COLO205 cells; type: functional
# [16] = tested on: CAKI-1; assay: Antiproliferative activity against human Caki1 cells; type: functional
# [17] = tested on: ACHN; assay: Antiproliferative activity against human ACHN cells; type: functional
# [18] = tested on: U-251; assay: Antiproliferative activity against human U251 cells; type: functional
# [19] = tested on: SF-295; assay: Antiproliferative activity against human SF295 cells; type: functional
# [20] = tested on: CCRF-CEM; assay: Antiproliferative activity against human CCRF-CEM cells; type: functional
# [21] = tested on: MOLT-4; assay: Antiproliferative activity against human MOLT4 cells; type: functional
# [22] = tested on: RPMI-8226; assay: Antiproliferative activity against human RPMI8226 cells; type: functional
SMILES,GI50 [2] [nM],GI50 [6] [nM],GI50 [7] [nM],inhibition [8],GI50 [9] [nM],GI50 [1] [nM],GI50 [3] [nM],GI50 [4] [nM],GI50 [5] [nM],other results
COc1cc2cnc3c(c2cc1OC)Cc1cc2c(cc1-3)OCO2,> 100000,28,< 10,Active,,< 10,72,< 10,> 100000,
CC[C@@]1(O)C(=O)OCc2c1cc1n(c2=O)Cc2cc3ccccc3nc2-1 [CAMPTOTHECIN],30,10,40,,,10,10,10,20,
COc1cc2cnc3c(c2cc1OC)Cc1c-3cc2c(c1CN(C)CCN(C)C)OCO2,1900,3400,,Active,7400,730,1500,11000,> 100000,
COc1cc2c3c(n(C)c(=O)c2cc1OC)-c1cc2c(cc1C3=O)OCO2,35000,37000,96000,Active,,4200,1300,41000,68000,
COc1cc2cnc3c(c2cc1OC)Cc1c-3cc2c(c1CN1CCN(C)CC1)OCO2,,,,Active,,,,,,
COc1cc2cnc3c(c2cc1OC)Cc1c-3cc2c(c1CN(C)C)OCO2,1500,1600,16000,Active,1400,12000,6700,14000,13000,

# The remaining compounds from weak to strong by GI50 [2], led by results:
GI50 [2] [nM],GI50 [6] [nM],GI50 [7] [nM],inhibition [8],GI50 [9] [nM],SMILES,GI50 [1] [nM],GI50 [3] [nM],GI50 [4] [nM],GI50 [5] [nM],other results
1400,1900,,,1700,COc1cc2cnc3c(c2cc1OC)Cc1c-3cc2c(c1CN1CCOCC1)OCO2,100000,2100,1800,2300,
890,> 100000,> 100000,Active,5800,COc1cc2cnc3c(c2cc1OC)Cc1c-3cc2c(c1C)OCO2,700,7300,4600,> 100000,
640,730,2500,Active,730,COc1cc2cnc3c(c2cc1OC)Cc1c-3cc2c(c1CN1CCCC1)OCO2,6700,1200,1900,4400,
160,260,,Active,210,COc1cc2cnc3c(c2cc1OC)Cc1c-3cc2c(c1Cn1ccnc1)OCO2,210,350,280,600,GI50 [10]: 12 nM; GI50 [11]: 130 nM; GI50 [12]: 120 nM; GI50 [13]: 90 nM; GI50 [14]: 1100 nM; GI50 [15]: 510 nM; GI50 [16]: 290 nM; GI50 [17]: 280 nM; GI50 [18]: 160 nM; GI50 [19]: 150 nM; GI50 [20]: 37 nM; GI50 [21]: 60 nM; GI50 [22]: 41 nM
